Test results taken from ChEMBL document CHEMBL3352174, “Identification of a New RXRα Antagonist Targeting the Coregulator-Binding Site” (ACS Med Chem Lett, 2014).
Positions count from the first letter of the chain named. Active and inactive are the calls of the source. The rule behind the calls is not given here.

Tests used:
[1] = tested on: T1, Retinoic acid receptor RXR-alpha (Homo sapiens), P19793 [V298S]; experiment: Antagonist activity against RXRalpha V298S mutant (unknown origin) expressed in human HEK293T cells assessed as inhibition of 9-cis-RA-induced receptor transactivation at 1 uM after 18 hrs by luciferase reporter gene based mammalian one-hybrid assay; assay type: cell-based; conditions: HEK-293T
T1 sequence (whole entry): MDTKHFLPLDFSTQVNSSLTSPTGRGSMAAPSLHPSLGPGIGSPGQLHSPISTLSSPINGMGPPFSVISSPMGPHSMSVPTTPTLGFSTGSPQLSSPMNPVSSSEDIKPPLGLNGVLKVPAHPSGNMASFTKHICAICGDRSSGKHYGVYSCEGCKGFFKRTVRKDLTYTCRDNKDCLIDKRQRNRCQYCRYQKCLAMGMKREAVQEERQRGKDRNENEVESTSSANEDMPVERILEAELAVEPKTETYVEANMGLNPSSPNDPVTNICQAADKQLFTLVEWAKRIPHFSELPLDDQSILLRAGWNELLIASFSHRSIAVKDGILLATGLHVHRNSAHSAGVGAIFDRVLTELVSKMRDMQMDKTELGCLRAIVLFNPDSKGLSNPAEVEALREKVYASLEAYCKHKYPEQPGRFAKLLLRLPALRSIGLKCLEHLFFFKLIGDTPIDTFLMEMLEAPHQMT
Outline: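 The pG5-Luc reporter was cotransfected with pBind-RXRα/V298S (Gal4-fusion construct) into HEK-293T cells. Cells were then exposed to the indicated compounds for 18 h, and luciferase reporter activity was measured.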

[2] = tested on: T2, Retinoic acid receptor RXR-alpha (Homo sapiens), P19793 [F313A]; conditions: HEK-293T, 1 uM
T2 sequence (whole entry): T1 sequence (whole entry) with S298V, F313A

[3] = tested on: T3, Retinoic acid receptor RXR-alpha (Homo sapiens), P19793 [C432W]; conditions: HEK-293T, 1 uM
T3 sequence (whole entry): T1 sequence (whole entry) with S298V, C432W

[4] = tested on: T4, Retinoic acid receptor RXR-alpha (Homo sapiens), P19793 [A272W]; conditions: HEK-293T, 1 uM
T4 sequence (whole entry): T1 sequence (whole entry) with A272W, S298V

[5] = target: T5, Retinoic acid receptor RXR-alpha (Homo sapiens) (UniProt P19793); experiment: Antagonist activity against Myc-tagged RXRalpha ligand binding domain (unknown origin) expressed in human MCF7 cells assessed as inhibition of 9-cis-RA-induced receptor transactivation at 10 uM after 18 hrs by luciferase reporter gene based mammalian one-hybrid assay; assay type: cell-based
T5 sequence (whole entry): T1 sequence (whole entry) with S298V
Outline: (§1)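 MCF-7 cells co-transfected with pG5-Luc reporter and pBind-RXRα-LBD. […] Read-out was dual-luciferase, with firefly normalized to Renilla for transfection efficiency. Single-concentration tests used 10 μM. Mean ± SD.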

[6] = target: T5, Retinoic acid receptor RXR-alpha (Homo sapiens); experiment: Antagonist activity against Myc-tagged RXRalpha ligand binding domain (unknown origin) expressed in human MCF7 cells assessed as inhibition of 9-cis-RA-induced receptor transactivation after 18 hrs by luciferase reporter gene based mammalian one-hybrid assay; assay type: cell-based; outline: as §1

SMILES	inhibition [1]	inhibition [2]	inhibition [3]	inhibition [4]	inhibition [5]	inhibition [6]
CCCCCOc1cc2c(cc1-c1cc(/C=C/C(=O)O)ccc1O)C(C)(C)CCC2(C)C	Active	–	–	–	–	–
CCCOc1cc2c(cc1C(=C1CC1)c1ccc(C(=O)O)cc1)C(C)(C)CCC2(C)C	Active	Active	inactive	inactive	–	–
CCC(Sc1nc2ccccc2s1)C(=O)N/N=C/c1c(O)ccc2ccccc12 (configuration not stated)	–	–	–	–	Active	Dose-dependent effect
